The record followed here is ChEMBL document CHEMBL1135969, “Discovery of an opioid kappa receptor selective pure antagonist from a library of N-substituted 4beta-methyl-5-(3-hydroxyphenyl)morphans” (J Med Chem, 2002).

Experiment [1] has as its target Opioid receptors; mu & delta (Homo sapiens) (UniProt P41143+P35372). Kind of experiment: Selectivity ratio of Ki at mu opioid receptor to Ki at kappa opioid receptor. In kind it is protein assay.
The target in experiment [2] is Opioid receptors; delta & kappa (Homo sapiens) (UniProt P41145+P41143). The experiment is described as follows: Selectivity ratio of Ki at delta opioid receptor to Ki at kappa opioid receptor. In kind it is protein assay.
Experiment [3] addresses Kappa-type opioid receptor (Cavia porcellus, UniProt P41144). Kind of experiment: Ability to displace [3H]U-69593 from Opioid receptor kappa 1 of guinea pig brain. In outline: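 Competitive radioligand binding in guinea pig brain tissue, using tritiated U69,593, a κ-selective agonist, as the displaced ligand. Affinity is reported as Ki.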
The target of experiment [4] is Delta-type opioid receptor (Rattus norvegicus, UniProt P33533). The experiment is described as follows: Ability to displace [3H]DADLE from Opioid receptor delta 1 of rat brain. In kind it is tissue-based. In outline:
(§1)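 Radioligand displacement binding giving Ki values. Rat brain tissue was used for the μ site (tritiated μ-selective ligand) and the δ site ([3H]DADLE, δ-selective). Guinea pig brain tissue was used for the κ site ([3H]U69,593, a κ-selective agonist).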

The target of a further experiment is Mu-type opioid receptor (Rattus norvegicus, UniProt P33535). The experiment is described as follows: Ability to displace [3H]DAMGO from Opioid receptor mu 1 of rat brain. In kind it is tissue-based. A digest of the protocol: as §1
Experiment [5] has as its target Kappa-type opioid receptor (Homo sapiens) (UniProt P41145). Conditions: CHO.
The target in experiment [6] is Mu-type opioid receptor (Homo sapiens) (UniProt P35372). Conditions: CHO.
For experiment [7], the target named is Delta-type opioid receptor (Homo sapiens) (UniProt P41143). The following applies: CHO.
Sequence of Delta-type opioid receptor (Homo sapiens) (P41143 whole entry): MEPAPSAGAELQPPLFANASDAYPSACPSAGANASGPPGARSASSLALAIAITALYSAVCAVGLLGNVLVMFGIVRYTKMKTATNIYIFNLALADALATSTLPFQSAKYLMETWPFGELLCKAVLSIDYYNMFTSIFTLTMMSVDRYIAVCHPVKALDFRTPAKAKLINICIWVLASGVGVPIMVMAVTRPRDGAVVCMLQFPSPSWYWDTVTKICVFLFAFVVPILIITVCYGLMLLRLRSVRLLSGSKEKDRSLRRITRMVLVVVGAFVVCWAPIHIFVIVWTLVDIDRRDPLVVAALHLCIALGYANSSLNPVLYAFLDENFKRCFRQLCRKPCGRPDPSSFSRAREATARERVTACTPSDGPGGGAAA

Sequence of Opioid receptors; delta & kappa (Homo sapiens) (P41143 whole entry, looked up): as the sequence (P41143 whole entry) above
Sequence of Opioid receptors; delta & kappa (Homo sapiens) (P41145 whole entry, looked up): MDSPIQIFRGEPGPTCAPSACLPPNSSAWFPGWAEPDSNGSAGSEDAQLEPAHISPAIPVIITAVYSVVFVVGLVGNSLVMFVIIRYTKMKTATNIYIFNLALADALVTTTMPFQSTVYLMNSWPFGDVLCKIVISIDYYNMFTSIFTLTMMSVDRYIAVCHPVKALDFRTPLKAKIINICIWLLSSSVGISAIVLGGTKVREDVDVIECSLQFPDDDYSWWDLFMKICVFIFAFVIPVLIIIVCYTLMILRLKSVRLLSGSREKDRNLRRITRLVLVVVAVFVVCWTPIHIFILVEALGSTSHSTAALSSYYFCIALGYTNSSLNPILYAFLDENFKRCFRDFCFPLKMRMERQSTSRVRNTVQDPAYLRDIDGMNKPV
Sequence of Delta-type opioid receptor (P33533 whole entry): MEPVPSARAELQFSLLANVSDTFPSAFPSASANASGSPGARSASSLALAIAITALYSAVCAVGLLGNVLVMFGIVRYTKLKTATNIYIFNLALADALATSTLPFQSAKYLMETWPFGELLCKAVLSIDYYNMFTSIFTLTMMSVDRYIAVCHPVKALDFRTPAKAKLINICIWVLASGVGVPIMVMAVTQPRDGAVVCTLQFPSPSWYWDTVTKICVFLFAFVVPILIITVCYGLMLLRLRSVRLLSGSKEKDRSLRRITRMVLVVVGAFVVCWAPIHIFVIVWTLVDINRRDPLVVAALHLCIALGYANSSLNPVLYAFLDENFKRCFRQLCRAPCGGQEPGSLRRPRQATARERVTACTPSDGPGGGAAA
Sequence of Kappa-type opioid receptor (P41144 whole entry): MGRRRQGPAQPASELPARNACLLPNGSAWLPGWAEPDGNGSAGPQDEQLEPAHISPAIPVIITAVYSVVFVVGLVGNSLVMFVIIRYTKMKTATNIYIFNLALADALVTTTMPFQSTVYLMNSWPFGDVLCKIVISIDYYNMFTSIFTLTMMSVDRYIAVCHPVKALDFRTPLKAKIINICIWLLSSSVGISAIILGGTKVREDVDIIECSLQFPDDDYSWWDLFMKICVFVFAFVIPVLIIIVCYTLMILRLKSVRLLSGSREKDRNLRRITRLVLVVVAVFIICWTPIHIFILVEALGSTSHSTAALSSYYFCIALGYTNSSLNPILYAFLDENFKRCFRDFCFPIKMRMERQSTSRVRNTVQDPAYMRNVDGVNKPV
Sequence of Mu-type opioid receptor (P33535 whole entry): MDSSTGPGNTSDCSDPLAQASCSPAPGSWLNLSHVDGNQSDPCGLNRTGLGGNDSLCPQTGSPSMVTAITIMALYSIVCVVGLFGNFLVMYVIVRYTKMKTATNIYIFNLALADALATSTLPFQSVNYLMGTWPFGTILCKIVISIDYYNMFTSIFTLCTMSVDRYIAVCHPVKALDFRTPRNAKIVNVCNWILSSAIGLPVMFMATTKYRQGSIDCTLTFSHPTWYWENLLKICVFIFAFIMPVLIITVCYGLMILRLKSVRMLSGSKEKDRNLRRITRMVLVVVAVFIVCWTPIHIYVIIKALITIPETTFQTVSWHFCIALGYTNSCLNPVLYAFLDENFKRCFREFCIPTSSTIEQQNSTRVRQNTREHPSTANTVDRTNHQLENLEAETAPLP
Sequence of Opioid receptors; mu & delta (Homo sapiens) (P35372 whole entry, looked up): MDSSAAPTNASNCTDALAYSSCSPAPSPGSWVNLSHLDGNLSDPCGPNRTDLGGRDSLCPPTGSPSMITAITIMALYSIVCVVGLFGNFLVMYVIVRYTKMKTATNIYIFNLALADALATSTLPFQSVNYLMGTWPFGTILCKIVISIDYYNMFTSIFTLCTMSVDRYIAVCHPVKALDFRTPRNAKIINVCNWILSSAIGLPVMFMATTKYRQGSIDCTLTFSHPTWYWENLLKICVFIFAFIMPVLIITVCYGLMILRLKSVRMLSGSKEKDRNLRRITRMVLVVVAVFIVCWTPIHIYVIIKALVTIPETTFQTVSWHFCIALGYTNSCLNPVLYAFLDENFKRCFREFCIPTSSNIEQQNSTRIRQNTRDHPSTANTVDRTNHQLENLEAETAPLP
Sequence of Opioid receptors; mu & delta (Homo sapiens) (P41143 whole entry, looked up): as the sequence (P41143 whole entry) above
Sequence of Kappa-type opioid receptor (Homo sapiens) (P41145 whole entry): as the sequence (P41145 whole entry, looked up) above
Sequence of Mu-type opioid receptor (Homo sapiens) (P35372 whole entry): as the sequence (P35372 whole entry, looked up) above

For `CC1CN(CCCc2ccccc2)C2C[C@H](N)CC1(c1cccc(O)c1)C2` (single isomer, unassigned; (+)) [listing 1 of 2 here], the Ratio in experiment [1] amounted to 0.23; in experiment [2], 0.27.

What is called Ki is a dissociation constant, usually derived from enzyme kinetics or from competition with a known ligand. A lower Ki goes with a stronger hold on the target. In the case of `CC1CN(CCCc2ccccc2)C2C[C@H](N)CC1(c1cccc(O)c1)C2` (single isomer, unassigned; (+)) [listing 2 of 2 here], the Ki in experiment [3] was found to be 893 nM; in experiment [4], 246 nM; at Mu-type opioid receptor, 207 nM.

Consider `Oc1ccc2c3c1O[C@H]1c4[nH]c5c(c4C[C@@]4(O)[C@@H](C2)N(CC2CC2)CC[C@]314)C[C@@]1(O)[C@H]2Cc3ccc(O)c4c3[C@@]1(CCN2CC1CC1)[C@H]5O4`, for which the values for the Ke in experiment [5], in experiment [6] and in experiment [7] were 0.04 nM, 19 nM and 4.6 nM, respectively.

Regarding `CC1CN(CCCc2ccccc2)C2C[C@H](N)CC1(c1cccc(O)c1)C2` (single isomer, unassigned; (-)) [listing 1 of 2 here], the Ratio in experiment [1] was found to be 0.03; in experiment [2] it was 0.1.

For `CC1CN(CCCc2ccccc2)C2C[C@H](N)CC1(c1cccc(O)c1)C2` (single isomer, unassigned; (-)) [listing 2 of 2 here], the Ki in experiment [3] is 122 nM; in experiment [4], 14.7 nM; at Mu-type opioid receptor, 3.3 nM.
